Results: article PMC3836752 (Organic letters, 2013)

Assays:
BamL [1] = molecular target: T1, BamL (Bacillus velezensis, UniProt D3VMM1); assay: ITC binding assay with BamL; details: for Kd: BamL
T1 sequence (D3VMM1 1-270): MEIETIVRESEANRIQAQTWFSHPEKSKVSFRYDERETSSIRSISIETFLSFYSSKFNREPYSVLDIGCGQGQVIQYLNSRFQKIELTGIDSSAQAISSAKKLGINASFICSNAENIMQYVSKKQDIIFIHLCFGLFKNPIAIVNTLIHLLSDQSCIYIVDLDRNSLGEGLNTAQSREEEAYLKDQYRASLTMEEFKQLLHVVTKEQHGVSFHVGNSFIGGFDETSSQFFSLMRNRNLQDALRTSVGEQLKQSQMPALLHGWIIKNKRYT
In short: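 Test compounds were titrated with BamL by isothermal titration calorimetry. The binding isotherms were fitted to give Kd and thermodynamic binding parameters. The same titration was applied to a minimal arginine amide ligand.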

BamL [2] = molecular target: T1, BamL; assay: BamL methylation assay, ESI-MS endpoint / LC-MS; type: biochemical; details: for conversion into dimethylated product / dimethylation by BamL: condition A: 16 h endpoint assay, BamL in the presence of SAM, ESI-MS/HRMS and LC-MS
In short: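 Test compounds were incubated with BamL and scored as substrates by conversion of starting material. Two conditions were used: a standard assay, and a more stringent 1 h assay (condition B) with lower enzyme and substrate concentrations for finer resolution of substrate efficiency.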

BamL [3] = molecular target: T1, BamL; details: cited from earlier work; for processing by BamL: Arg-containing tetrapeptides as substrate mimics
Bacillus anthracis = details: against Bacillus anthracis; ref 1b; cited from earlier work

Molecule | Kd (BamL [1]) [nM] | conversion into dimethylated product (BamL [2]) | dimethylation by BamL (BamL [2]) | processing by BamL (BamL [3]) | further results
C=CCOC(=O)c1csc([C@@H](N)CCCNC(=N)N)n1 [compound 2] | 2200 | left detectable levels of unconverted starting material | dimethylated by BamL |  | increase in affinity for BamL versus 17 (2 vs. 17) (BamL [1]; addition of a single thiazole to Arg-NH2): two orders of magnitude
CCOC(=O)c1csc(-c2nc(-c3csc([C@@H](N)CCCNC(=N)N)n3)oc2C)n1 [compound 3] | 1700 | full conversion | dimethylated by BamL |  | affinity for BamL relative to monoazole 2 (BamL [1]): marginally higher affinity; thermodynamic origin of stronger interaction compared to 2 (BamL [1]; analysis of Gibbs free energy terms, 3 compared to 2): primarily entropically driven; processing by BamL compared to 2 (BamL [2]; 3 compared to 2, differences in affinity not solely responsible): enhanced processing; conversion into dimethylated product (reaction completeness) (BamL [2]; condition B: more stringent 1 h assay, lower concentrations of enzyme and substrate, ESI-MS): nearly complete; reaction efficiency with BamL (BamL [2]; three azole rings compared with one azole, conditions A and B): reaction efficiency increases substantially
N=C(N)NCCC[C@H](N)C(N)=O [compound 17, Arg-NH2] |  |  |  |  | conversion to (CH3)2-Arg-NH2 by BamL (BamL [3]): inefficiently converted
RAAA |  |  |  | unprocessed by BamL | 
RGGG |  |  |  | unprocessed by BamL | 
plantazolicin [PZN] |  |  |  |  | antibacterial action (Bacillus anthracis): highly discriminating antibacterial action against Bacillus anthracis
